Laboratory results taken from ChEMBL document CHEMBL2384929, “Synthesis and biological evaluation of fluoro analogues of antimitotic phenstatin” (Bioorg Med Chem, 2013).

Experiments:
Ovis aries = species: Ovis aries; assay: Inhibition of sheep brain tubulin assembly at 100 uM by DAPI staining-based fluorescence assay
Procedure, shortened: (§1)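 Tubulin from sheep brain, purified by two assembly–disassembly cycles, at about 2–3 mg/mL in 0.1 M MES, 0.5 mM MgCl2, 1 mM EGTA, 1 mM GTP, pH 6.6. Assembly followed by DAPI fluorescence at 37 °C. Single-point inhibition tested at 100 µM. IC50 is the concentration halving the assembly rate relative to no compound, mean of two experiments, with reference inhibitors run the same day.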

SN12C = assay: Cytotoxicity against human SN12C cells assessed as growth inhibition after 48 hrs by SRB assay; format: functional
Procedure, shortened: (§2)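 Run in the NCI 60 human tumour cell line panel. Cells exposed for 48 h, growth read by sulforhodamine B. Compounds were first screened at a single 10 µM dose, and those meeting preset threshold inhibition criteria went on to the 5-dose screen. GI50 is the molar concentration giving 50% growth inhibition.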

NCI/ADR-RES = assay: Cytotoxicity against human NCI/ADR-RES cells assessed as growth inhibition after 48 hrs by SRB assay; format: functional; procedure, shortened: as §2
MDA-MB-231 = assay: Cytotoxicity against human MDA-MB-231 cells assessed as growth inhibition after 48 hrs by SRB assay; format: functional; conditions: MDA-MB-231, 48 h; procedure, shortened: as §2
RXF 393 = assay: Cytotoxicity against human RXF393 cells assessed as growth inhibition after 48 hrs by SRB assay; format: functional; conditions: RXF 393, 48 h; procedure, shortened: as §2
Hs-578T = assay: Cytotoxicity against human Hs578T cells assessed as growth inhibition after 48 hrs by SRB assay; format: functional; procedure, shortened: as §2
SNB-75 = assay: Cytotoxicity against human SNB75 cells assessed as growth inhibition after 48 hrs by SRB assay; format: functional; conditions: SNB-75, 48 h; procedure, shortened: as §2
MDA-MB-435 [1] = assay: Cytotoxicity against human MDA-MB-435 cells assessed as growth inhibition after 48 hrs by SRB assay; format: functional; conditions: MDA-MB-435, 48 h; procedure, shortened: as §2
CCRF-CEM = assay: Cytotoxicity against human CCRF-CEM cells assessed as growth inhibition after 48 hrs by SRB assay; format: functional; procedure, shortened: as §2
[2] = Inhibition of sheep brain tubulin assembly by DAPI staining-based fluorescence assay; set-up: species or system Ovis aries; procedure, shortened: as §1
OVCAR-3 = assay: Cytotoxicity against human OVCAR3 cells assessed as growth inhibition after 48 hrs by SRB assay; format: functional; conditions: OVCAR-3, 48 h; procedure, shortened: as §2
ACHN = assay: Cytotoxicity against human ACHN cells assessed as growth inhibition after 48 hrs by SRB assay; format: functional; procedure, shortened: as §2
Malme-3M = assay: Cytotoxicity against human MALME-3M cells assessed as growth inhibition after 48 hrs by SRB assay; format: functional; procedure, shortened: as §2
SW-620 = assay: Cytotoxicity against human SW620 cells assessed as growth inhibition after 48 hrs by SRB assay; format: functional; conditions: SW-620, 48 h; procedure, shortened: as §2
NCI-H460 = assay: Cytotoxicity against human NCI-H460 cells assessed as growth inhibition after 48 hrs by SRB assay; format: functional; conditions: NCI-H460, 48 h; procedure, shortened: as §2
KM12 = assay: Cytotoxicity against human KM12 cells assessed as growth inhibition after 48 hrs by SRB assay; format: functional; conditions: KM12, 48 h; procedure, shortened: as §2
BT-549 = assay: Cytotoxicity against human BT549 cells assessed as growth inhibition after 48 hrs by SRB assay; format: functional; conditions: BT-549, 48 h; procedure, shortened: as §2
HCT-15 = assay: Cytotoxicity against human HCT15 cells assessed as growth inhibition after 48 hrs by SRB assay; format: functional; conditions: HCT-15, 48 h; procedure, shortened: as §2
SK-OV-3 = assay: Cytotoxicity against human SKOV3 cells assessed as growth inhibition after 48 hrs by SRB assay; format: functional; conditions: SK-OV-3, 48 h; procedure, shortened: as §2
NCI-H23 = assay: Cytotoxicity against human NCI-H23 cells assessed as growth inhibition after 48 hrs by SRB assay; format: functional; conditions: NCI-H23, 48 h; procedure, shortened: as §2
HL-60(TB) = assay: Cytotoxicity against human HL-60(TB) cells assessed as growth inhibition after 48 hrs by SRB assay; format: functional; conditions: HL-60, 48 h
Procedure, shortened: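 NCI 60-human-cancer-cell-line screen; only compounds meeting predetermined threshold inhibition criteria in the single-dose test went on to the 5-dose screen. Cells exposed for 48 h and growth read by sulforhodamine B assay. GI50 is the molar concentration giving 50% growth inhibition of tumour cells.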

K562 = assay: Cytotoxicity against human K562 cells assessed as growth inhibition after 48 hrs by SRB assay; format: functional; conditions: K562, 48 h; procedure, shortened: as §2
PC-3 = assay: Cytotoxicity against human PC3 cells assessed as growth inhibition after 48 hrs by SRB assay; format: functional; conditions: PC-3, 48 h; procedure, shortened: as §2
NCI-H522 = assay: Cytotoxicity against human NCI-H522 cells assessed as growth inhibition after 48 hrs by SRB assay; format: functional; conditions: NCI-H522, 48 h; procedure, shortened: as §2
SNB-19 = assay: Cytotoxicity against human SNB19 cells assessed as growth inhibition after 48 hrs by SRB assay; format: functional; conditions: SNB-19, 48 h; procedure, shortened: as §2
SR [3] = assay: Cytotoxicity against human SR cells assessed as growth inhibition after 48 hrs by SRB assay; format: functional; procedure, shortened: as §2
SF-268 = assay: Cytotoxicity against human SF268 cells assessed as growth inhibition after 48 hrs by SRB assay; format: functional; conditions: SF-268, 48 h; procedure, shortened: as §2
SF-539 = assay: Cytotoxicity against human SF539 cells assessed as growth inhibition after 48 hrs by SRB assay; format: functional; conditions: SF-539, 48 h; procedure, shortened: as §2
DU-145 = assay: Cytotoxicity against human DU145 cells assessed as growth inhibition after 48 hrs by SRB assay; format: functional; conditions: DU-145, 48 h; procedure, shortened: as §2
M14 = assay: Cytotoxicity against human M14 cells assessed as growth inhibition after 48 hrs by SRB assay; format: functional; conditions: M14, 48 h; procedure, shortened: as §2
SR [4] = assay: Cytotoxicity against human SR cells assessed as growth inhibition at 10 uM after 48 hrs by SRB assay; format: functional; conditions: read-out: GI
Procedure, shortened: (§3)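 Single-dose NCI 60-cell screen at 10 µM with 48 h exposure and sulforhodamine B read-out. Values are percentage growth per cell line. A summary ratio counts cell lines with 0–50% growth over all cell lines tested.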

MDA-MB-435 [5] = assay: Cytotoxicity against human MDA-MB-435 cells assessed as growth inhibition at 10 uM after 48 hrs by SRB assay; format: functional; conditions: MDA-MB-435, 48 h, read-out: GI; procedure, shortened: as §3

SMILES: COc1ccc(C(=O)c2cc(F)c(F)c(OC)c2F)c(OC)c1N
- inhibition (Ovis aries): 89%
- GI50 (SN12C): 5.81 µM
- GI50 (NCI/ADR-RES): 1670 nM
- GI50 (MDA-MB-231): 8.55 µM
- GI50 (RXF 393): 4.51 µM
- GI50 (Hs-578T): 3780 nM
- GI50 (SNB-75): 1700 nM
- GI50 (MDA-MB-435 [1]): 407 nM
- GI50 (CCRF-CEM): 3350 nM
- IC50 [2]: 29.2 µM
- GI50 (OVCAR-3): 2090 nM
- GI50 (ACHN): 7.9 µM
- GI50 (Malme-3M): 11.5 µM
- GI50 (SW-620): 2840 nM
- GI50 (NCI-H460): 3000 nM
- GI50 (KM12): 890 nM
- GI50 (BT-549): 34.1 µM
- GI50 (HCT-15): 2980 nM
- GI50 (SK-OV-3): 8.37 µM
- GI50 (NCI-H23): 30.7 µM
- GI50 (HL-60(TB)): 3690 nM
- GI50 (K562): 1830 nM
- GI50 (PC-3): 10.2 µM
- GI50 (NCI-H522): 752 nM
- GI50 (SNB-19): 5.47 µM
- GI50 (SR [3]): 961 nM
- GI50 (SF-268): 6.54 µM
- GI50 (SF-539): 3590 nM
- GI50 (DU-145): 3910 nM

SMILES: COc1ccc(C(=O)c2cc(F)c(F)c(OC)c2F)c(O)c1O
- inhibition (Ovis aries): 93%
- IC50 [2]: 29.2 µM

SMILES: COc1ccc(C(=O)c2cc(F)c(F)c(OC)c2F)cc1OC(=O)CCl
- inhibition (Ovis aries): 46%

SMILES: COc1cc([C@@H]2c3cc4c(cc3C[C@H]3COC(=O)[C@@H]32)OCO4)cc(OC)c1OC [DESOXYPODOPHYLLOTOXIN]
- inhibition (Ovis aries): 100%
- IC50 [2]: 1.76 µM

SMILES: C=C(c1cc(OC)c(OC)c(OC)c1)c1cc(OC)c(F)cc1OC
- inhibition (Ovis aries): 44%
- GI50 (SN12C): 0.498 µM
- GI50 (NCI/ADR-RES): 375 nM
- GI50 (MDA-MB-231): 0.945 µM
- GI50 (RXF 393): 2.16 µM
- GI50 (Hs-578T): 2190 nM
- GI50 (SNB-75): 920 nM
- GI50 (MDA-MB-435 [1]): 260 nM
- GI50 (CCRF-CEM): 1100 nM
- GI50 (OVCAR-3): 521 nM
- GI50 (ACHN): 6.54 µM
- GI50 (Malme-3M): > 10 µM
- GI50 (SW-620): 587 nM
- GI50 (M14): 547 nM
- GI50 (NCI-H460): 1220 nM
- GI50 (KM12): 568 nM
- GI50 (BT-549): 4.12 µM
- GI50 (HCT-15): 666 nM
- GI50 (SK-OV-3): 1.05 µM
- GI50 (NCI-H23): 2.2 µM
- GI50 (HL-60(TB)): 273 nM
- GI50 (K562): 340 nM
- GI50 (PC-3): 2.24 µM
- GI50 (NCI-H522): 601 nM
- GI50 (SNB-19): 3.3 µM
- GI50 (SR [3]): 455 nM
- GI50 (SF-268): 2.67 µM
- GI50 (SF-539): 2160 nM
- GI50 (DU-145): 2440 nM

SMILES: COc1cc(C(=O)c2cc(OC)c(O)c(OC)c2)c(OC)cc1F
- inhibition (Ovis aries): 48%
- inhibition of growth at 10 µM (SR [4]): 22%
- inhibition of growth at 10 µM (MDA-MB-435 [5]): 21%

SMILES: COc1ccc(C(=O)c2cc(OC)c(OC)c(OC)c2)cc1O [PHENSTATIN]
- inhibition (Ovis aries): 99%
- IC50 [2]: 3.43 µM
- GI50 (OVCAR-3): 2 nM
- GI50 (NCI-H460): 6 nM
- GI50 (DU-145): 34 nM
